ChEMBL document CHEMBL1914440, “Discovery of potent, selective, and orally bioavailable alkynylphenoxyacetic acid CRTH2 (DP2) receptor antagonists for the treatment of allergic inflammatory diseases” (J Med Chem, 2011)

Columns and labels:
[1] = molecular target: T1, Prostaglandin D2 receptor 2 (Homo sapiens, UniProt Q9Y5Y4); assay: Displacement of [3H]PGD2 from human CRTH2 expressed in chinese hamster CHO cells by liquid scintillation counting; format: cell-based
T1 sequence (Q9Y5Y4 whole entry): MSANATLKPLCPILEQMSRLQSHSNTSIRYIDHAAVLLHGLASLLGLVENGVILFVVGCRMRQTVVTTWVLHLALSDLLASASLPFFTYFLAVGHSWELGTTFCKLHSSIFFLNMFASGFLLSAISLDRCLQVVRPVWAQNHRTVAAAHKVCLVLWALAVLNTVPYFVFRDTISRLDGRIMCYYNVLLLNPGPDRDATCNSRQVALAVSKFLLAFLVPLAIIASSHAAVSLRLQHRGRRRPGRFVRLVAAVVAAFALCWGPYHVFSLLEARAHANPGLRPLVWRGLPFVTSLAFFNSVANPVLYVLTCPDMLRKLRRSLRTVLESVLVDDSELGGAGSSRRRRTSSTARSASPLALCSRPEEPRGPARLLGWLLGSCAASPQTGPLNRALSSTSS
Summary of the method: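 Scintillation proximity competition assay: 2–5 μg human CRTH2 cell membranes, 1.5 nM [3H]PGD2, WGA-SPA beads, 10 mM HEPES/KOH pH 7.4, 10 mM MnCl2, protease inhibitors, 1% DMSO; 90 min, room temperature, shaking. Nonspecific binding defined with 1 μM PGD2. Ki by Cheng–Prusoff, mean of ≥3 independent dose–response experiments.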

[2] = molecular target: T2, Prostaglandin D2 receptor 2 (Mus musculus, UniProt Q9Z2J6); assay: Displacement of [3H]PGD2 from mouse CRTH2 expressed in human HEK cells by liquid scintillation counting; format: cell-based, HEK293
T2 sequence (Q9Z2J6 whole entry): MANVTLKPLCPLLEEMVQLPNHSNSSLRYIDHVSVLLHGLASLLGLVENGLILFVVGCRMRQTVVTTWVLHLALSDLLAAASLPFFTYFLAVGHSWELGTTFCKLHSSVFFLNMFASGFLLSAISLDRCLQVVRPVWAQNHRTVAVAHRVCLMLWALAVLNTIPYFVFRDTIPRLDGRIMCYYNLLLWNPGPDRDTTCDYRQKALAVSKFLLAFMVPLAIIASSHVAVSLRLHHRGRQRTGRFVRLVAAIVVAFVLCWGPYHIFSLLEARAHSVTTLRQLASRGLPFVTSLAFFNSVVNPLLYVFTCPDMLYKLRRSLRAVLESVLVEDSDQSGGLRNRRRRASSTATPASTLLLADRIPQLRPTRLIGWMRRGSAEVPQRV
Summary of the method: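 Mouse CRTH2 cDNA stably expressed in HEK293(EBNA) cells (hygromycin-selected) and membranes made by nitrogen cavitation. SPA competition uses 2–5 μg membranes, 1.5 nM [3H]PGD2, HEPES/KOH pH 7.4 with 10 mM MnCl2, 1% DMSO, 90 min at room temperature. Nonspecific binding defined with 1 μM PGD2. Ki by Cheng–Prusoff, ≥3 independent experiments.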

[3] = molecular target: T1, Prostaglandin D2 receptor 2; assay: Displacement of [3H]PGD2 from human CRTH2 expressed in chinese hamster CHO cells by liquid scintillation counting in the presence of 0.1% BSA; format: cell-based
Summary of the method: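 Scintillation proximity assay on 2–5 μg human CRTH2 membranes with WGA-SPA beads and 1.5 nM [3H]PGD2. Buffer: 10 mM HEPES/KOH pH 7.4, 10 mM MnCl2, protease inhibitors, 1% DMSO, 0.1% BSA. Incubated 90 min at room temperature with shaking. Nonspecific binding defined with 1 μM PGD2. Ki by Cheng–Prusoff, mean of at least three independent dose–response experiments.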

[4] = molecular target: T1, Prostaglandin D2 receptor 2; assay: Antagonist activity at human CRTH2 expressed in human CHO cells by cellular dielectric spectroscopy
[5] = molecular target: T1, Prostaglandin D2 receptor 2; assay: Antagonist activity at human CRTH2 expressed in […] by cellular dielectric spectroscopy in the presence of PGD2 and 0.1% BSA; format: functional, cell-based
Summary of the method: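 CHO-CRTH2 cells grown in HAM's F12 with 10% FCS and 400 μg/mL Geneticin, seeded at 100000 cells/well, 24 h at 37 °C. Washed in HBSS plus 10 mM HEPES pH 7.4 with 1% DMSO and 0.1% BSA. Compound added, then PGD2 at its EC80.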

Cytochrome P450 2C9 = Cytochrome P450 2C9 (Homo sapiens, UniProt P11712); assay: Inhibition of human recombinant CYP2C9 expressed in baculovirus infected insect cells preincubated for 15 mins measured after 30 mins by luminescence analysis; format: ADME
Cytochrome P450 2C9, sequence (P11712 whole entry): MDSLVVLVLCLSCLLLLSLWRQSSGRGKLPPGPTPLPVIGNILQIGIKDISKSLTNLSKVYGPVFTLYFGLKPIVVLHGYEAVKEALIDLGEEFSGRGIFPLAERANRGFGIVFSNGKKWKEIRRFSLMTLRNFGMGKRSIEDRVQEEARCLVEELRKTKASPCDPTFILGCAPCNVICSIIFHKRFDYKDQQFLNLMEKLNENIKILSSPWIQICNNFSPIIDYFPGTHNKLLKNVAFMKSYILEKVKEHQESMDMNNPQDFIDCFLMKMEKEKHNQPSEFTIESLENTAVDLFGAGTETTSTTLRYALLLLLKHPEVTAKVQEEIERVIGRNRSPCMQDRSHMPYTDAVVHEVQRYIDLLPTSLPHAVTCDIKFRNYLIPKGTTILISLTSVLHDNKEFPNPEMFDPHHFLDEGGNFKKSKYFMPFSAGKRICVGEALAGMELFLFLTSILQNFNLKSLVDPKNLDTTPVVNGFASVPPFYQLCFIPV

Rattus norvegicus = species: Rattus norvegicus; assay: Inhibition of rat GABA gated chloride ion channel at 10 uM
Summary of the method: (§1)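 Selectivity screen: panel of 50 receptor and ion-channel targets, tested at 10 μM; EP2 by binding assay; GABA-gated Cl− channel from rat. Result expressed as % inhibition.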

[6] = molecular target: Prostaglandin E2 receptor EP2 subtype (Homo sapiens) (UniProt P43116); assay: Inhibition of EP2 receptor at 10 uM; summary of the method: as §1
Prostaglandin E2 receptor EP2 subtype (Homo sapiens), sequence (P43116 whole entry): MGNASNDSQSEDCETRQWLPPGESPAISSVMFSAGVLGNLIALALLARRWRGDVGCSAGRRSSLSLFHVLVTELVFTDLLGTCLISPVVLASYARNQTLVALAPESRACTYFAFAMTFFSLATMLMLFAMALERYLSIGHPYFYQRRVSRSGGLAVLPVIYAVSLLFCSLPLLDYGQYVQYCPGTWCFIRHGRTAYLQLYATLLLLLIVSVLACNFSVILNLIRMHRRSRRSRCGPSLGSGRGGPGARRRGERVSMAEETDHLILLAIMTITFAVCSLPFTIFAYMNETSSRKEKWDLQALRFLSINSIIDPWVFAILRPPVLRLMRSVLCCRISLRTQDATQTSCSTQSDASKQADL

[7] = Percentage unbound in human plasma; format: ADME, cell-free
[8] = Percentage unbound in rat plasma; format: ADME, cell-free
[9] = Percentage unbound in mouse plasma; format: ADME, cell-free
[10] = Intrinsic clearance in human liver microsomes assessed per mg of protein at 1 uM by LC/MS/MS analysis; format: ADME, Microsome
[11] = Intrinsic clearance in rat liver microsomes assessed per mg of protein at 1 uM by LC/MS/MS analysis; format: ADME, Microsome
[12] = Kinetic solubility of the compound in 2% DMSO; format: physicochemical; settings: read-out: Kinetic_solubility
[13] = Kinetic solubility of the compound in phosphate buffered saline; format: physicochemical; settings: read-out: Kinetic_solubility
[14] = Apparent permeability across human Caco2 cells at 1 uM after 2 hrs by LC/MS/MS analysis; format: ADME, cell-based; settings: Caco-2
[15] = Lipophilicity, log D of the compound at pH 7.4; format: physicochemical; settings: buffer
[16] = Clearance in BALB/c mouse at 0.2 mg/kg, iv and 1 mg/kg, po by LC/MS/MS analysis; format: ADME, organism-based; settings: in vivo
Summary of the method: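 Low-dose cassette PK in mouse: 0.2 mg/kg iv and 1 mg/kg po.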

[17] = Oral bioavailability in BALB/c mouse at 1 mg/kg by LC/MS/MS analysis; format: ADME, organism-based; settings: in vivo
Summary of the method: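 Oral bioavailability in mouse from a 1 mg/kg po dose given in a cocktail (cassette) experiment.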

[18] = Half life in BALB/c mouse at 0.2 mg/kg, iv by LC/MS/MS analysis; format: ADME, organism-based; parameters: dose 0.2 mg/kg, route intravenous; settings: in vivo
[19] = Half life in BALB/c mouse at 1 mg/kg, po by LC/MS/MS analysis; format: ADME, organism-based; parameters: dose 1 mg/kg, route oral; settings: in vivo
[20] = Volume of distribution at steady state in BALB/c mouse at 0.2 mg/kg, iv and 1 mg/kg, po by LC/MS/MS analysis; settings: in vivo, read-out: Vdss
[21] = Clearance in BALB/c mouse at 5 mg/kg, po by LC/MS/MS analysis; format: ADME, organism-based; parameters: dose 5 mg/kg, route oral; settings: in vivo
[22] = Oral bioavailability in BALB/c mouse at 5 mg/kg by LC/MS/MS analysis; format: ADME, organism-based; settings: in vivo
Summary of the method: (§2)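 Mouse PK after a 5 mg/kg oral dose.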

[23] = AUC in BALB/c mouse at 1 mg/kg, po; format: ADME, organism-based; parameters: dose 1 mg/kg, route oral; settings: plasma
[24] = molecular target: T1, Prostaglandin D2 receptor 2; assay: Antagonist activity human CRTH2 expressed in chinese hamster CHO cells assessed as inhibition of PGD2-induced [35S]GTPgamma binding by liquid scintillation counting; format: functional, cell-based
Summary of the method: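 10 μg human CRTH2 membranes in 20 mM HEPES/KOH pH 7.4, 10 mM MgCl2, 10 μg/mL saponin, 3 μM GDP, 150 mM NaCl, 2% DMSO, 30 °C. Preincubated 10 min, then 0.15 nM [35S]GTPγS for 30 min; stopped by centrifugation. Antagonism tested against 80 nM PGD2. Nonspecific binding with 10 μM GTPγS. Run without BSA.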

[25] = AUC in BALB/c mouse at 5 mg/kg, po; format: ADME, organism-based; parameters: dose 5 mg/kg, route oral; settings: plasma; summary of the method: as §2
[26] = Half life in BALB/c mouse at 1 mg/kg, iv by LC/MS/MS analysis; format: ADME, organism-based; parameters: dose 1 mg/kg, route intravenous; settings: in vivo
[27] = Half life in BALB/c mouse at 5 mg/kg, po by LC/MS/MS analysis; format: ADME, organism-based; parameters: dose 5 mg/kg, route oral; settings: in vivo
[28] = AUC in BALB/c mouse at 5 mg/kg, po by LC/MS/MS analysis; format: ADME, organism-based; parameters: dose 5 mg/kg, route oral; settings: plasma
Mus musculus [29] = assay: Antiinflammatory activity in BALB/c mouse model assessed as inhibition of ovalbumin-induced eosinophil accumulation in bronchoalveolar lavage fluid at 3 mg/kg, po administered 1 hr prior to and 7 hrs after ovalbumin challenge for 3 days measured 8 hrs after final dose by cell counting; format: functional; settings: Lung
Summary of the method: (§3)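 Compound given by oral gavage 1 h before and 7 h after each challenge. BAL taken 8 h after the last challenge. Total cells counted by hemocytometer; eosinophils counted on DiffQuik-stained cytospins. Reported as mean % inhibition ± SEM.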

Mus musculus [30] = assay: Antiinflammatory activity in BALB/c mouse model assessed as inhibition of ovalbumin-induced eosinophil accumulation in bronchoalveolar lavage fluid at 10 mg/kg, po administered 1 hr prior to and 7 hrs after ovalbumin challenge for 3 days measured 8 hrs after final dose by cell counting; format: functional; settings: Lung; summary of the method: as §3
Mus musculus [31] = assay: Antiinflammatory activity in BALB/c mouse model assessed as inhibition of ovalbumin-induced eosinophil accumulation in bronchoalveolar lavage fluid at 30 mg/kg, po administered 1 hr prior to and 7 hrs after ovalbumin challenge for 3 days measured 8 hrs after final dose by cell counting; format: functional; settings: Lung; summary of the method: as §3
Mus musculus [32] = assay: Antiinflammatory activity in BALB/c mouse contact hypersensitivity model assessed as inhibition of FITC-mediated ear swelling at 3 mg/kg, po administered 1 hr prior to and 7 hrs after the FITC-challenge measured 24 hrs after final dose; format: functional
Summary of the method: (§4)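 Female 9-week-old BALB/c mice sensitized on days 0 and 1 with 0.5% FITC in acetone/dibutyl phthalate (sham group: vehicle only). Right ear challenged on day 6 with 0.5% FITC. Compound given by oral gavage 1 h before and 7 h after challenge. Ear thickness measured before and 24 h after challenge. Reported as mean % inhibition ± SEM.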

Mus musculus [33] = assay: Antiinflammatory activity in BALB/c mouse contact hypersensitivity model assessed as inhibition of FITC-mediated ear swelling at 10 mg/kg, po administered 1 hr prior to and 7 hrs after the FITC-challenge measured 24 hrs after final dose; format: functional; summary of the method: as §4
Mus musculus [34] = assay: Antiinflammatory activity in BALB/c mouse contact hypersensitivity model assessed as inhibition of FITC-mediated ear swelling at 30 mg/kg, po administered 1 hr prior to and 7 hrs after the FITC-challenge measured 24 hrs after final dose; format: functional; summary of the method: as §4

O=C(O)COc1ccc(Cl)cc1C#Cc1cccc(Cl)c1
Ki [1]: 0.029 µM | Ki [2]: 0.0374 µM | IC50 [3]: 0.029 µM | IC50 [4]: 0.114 µM | IC50 [5]: 1.2 µM | IC50 (Cytochrome P450 2C9): 1.44 µM | inhibition (Rattus norvegicus): 76% | inhibition [6]: 66% | fraction unbound [7]: < 0.003 | fraction unbound [8]: < 0.003 | fraction unbound [9]: < 0.003 | microsomal CLint at 1 µM [10]: 12 µL/min/mg | microsomal CLint at 1 µM [11]: 27 µL/min/mg | solubility kinetic [12]: > 200 µM | solubility kinetic [13]: > 200 µM | Papp at 2 h, 1 µM [14]: 18.4 ×10⁻⁶ cm/s | logD [15]: 0.5 | clearance [16]: 16.7 mL/min/kg | bioavailability [17]: 82% | half-life [18]: 0.3 h | half-life [19]: 1.6 h | Vd [20]: 0.3 L/kg

CS(=O)(=O)c1ccc(Cl)c(C#Cc2cc(Cl)ccc2OCC(=O)O)c1
Ki [1]: 0.0035 µM | fraction unbound [7]: 0.007 | fraction unbound [8]: 0.003 | fraction unbound [9]: 0.025 | CL/F [21]: 11.7 mL/min/kg | bioavailability [22]: 141% | AUC [23]: 1390 ng·h/mL

CCCS(=O)(=O)c1ccc(F)c(C#Cc2cc(Cl)ccc2OCC(=O)O)c1
Ki [1]: 0.0034 µM | Ki [2]: 0.00037 µM | IC50 [24]: 0.008 µM | IC50 [4]: 0.028 µM | fraction unbound [7]: 0.01 | fraction unbound [8]: 0.004 | fraction unbound [9]: 0.007 | microsomal CLint at 1 µM [10]: 12 µL/min/mg | microsomal CLint at 1 µM [11]: < 10 µL/min/mg | Papp at 2 h, 1 µM [14]: 10.8 ×10⁻⁶ cm/s | CL/F [21]: 6.67 mL/min/kg | AUC [25]: 6140 ng·h/mL | half-life [26]: 2 h | half-life [27]: 1.9 h | AUC [28]: 6140 ng·h/mL | inhibition in vivo at 3 mg/kg (Mus musculus [29]): 19% | inhibition in vivo at 10 mg/kg (Mus musculus [30]): 27% | inhibition in vivo at 30 mg/kg (Mus musculus [31]): 55% | inhibition in vivo at 3 mg/kg (Mus musculus [32]): 36% | inhibition in vivo at 10 mg/kg (Mus musculus [33]): 54% | inhibition in vivo at 30 mg/kg (Mus musculus [34]): 48%
